Screens (PubChem BioAssay)
ARFGAP1 inhibitor = inhibits rat ARF GTPase activating protein 1 | AID 651572 | 0.26% of 360,000 active | Arfgap1-stimulated ARF1 GTP hydrolysis, GDP FP detection | Q62848 | inhibition, % at 16.5 µM;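 active = inhibition above a per-plate limit, mean inhibition of low control wells plus 3 SD, cut at about 25% in these data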;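 note: 0% = DMSO wells with enzyme and 100% = wells lacking Arfgap1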
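System: truncated rat Arfgap1 GAP domain / Benchmarks: high control wells lacking Arfgap1, low control full reaction with DMSO / Times: compound-enzyme preincubation 20 min, reaction 120 min, detection 60 min, 25 °C / Repeats: one replicate per compound / Also added: human ARF1(Δ1-17)-GTP substrate / Measured by: Tracer-displacement fluorescence polarization with EDTA stop, 620/688 nm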
esBAF inh = inhibitors of esBAF chromatin remodeling in mouse ES cells; 2% of 350,000 active; Bmi1-luciferase knock-in reporter, 24 h; 100% = twice the neutral-well signal; reporter increase, % at 12.5 µM; AID 602393; in the data active = activation above about 40%; inconclusive = no clear call, values can overlap the other calls;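 note: 0% = median of the plate's neutral control wells and 100% = double that signal; a rise in the Bmi1 reporter signal indicates esBAF inhibition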
ASAP1 inh = inhibitors of human ASAP1 ArfGAP activity; ASAP1-stimulated ARF1 GTP hydrolysis, GDP FP detection; inhibition, % at 16.5 µM; 0.19% of 360,000 active; AID 624377; in the data active = inhibition above about 25%;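 note: 0% = vehicle with enzyme and substrate and 100% = no enzyme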
Target sequence (Q9ULH1 325-724 limits assumed): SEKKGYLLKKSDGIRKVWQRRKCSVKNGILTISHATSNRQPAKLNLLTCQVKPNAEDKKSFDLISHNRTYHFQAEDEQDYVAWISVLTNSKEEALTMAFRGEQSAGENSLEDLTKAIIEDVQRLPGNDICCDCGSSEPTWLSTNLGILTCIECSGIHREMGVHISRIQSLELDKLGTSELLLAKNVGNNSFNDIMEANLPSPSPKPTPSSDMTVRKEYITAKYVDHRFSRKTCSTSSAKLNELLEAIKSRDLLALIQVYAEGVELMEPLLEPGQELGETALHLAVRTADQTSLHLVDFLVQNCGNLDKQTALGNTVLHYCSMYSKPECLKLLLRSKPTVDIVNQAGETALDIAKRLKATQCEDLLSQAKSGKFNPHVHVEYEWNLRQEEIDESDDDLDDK
SMARCA2 activ = SMARCA2 function activation, primary screen. MG213 cells, MMTV-luciferase reporter, dexamethasone, overnight. activation, % at 9.1 µM. AID 652017. 1% of 370,000 active; in the data active = activation above about 7.8%;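 note: 0% = vehicle wells and 100% = reference activator wells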
An asterisk follows results filed as active; ? = inconclusive; . = not tested or not shown. Shown are actives, neighbours in structure and some others; about 2.6% of the full set was active somewhere.

SMILES	ARFGAP1 inhibitor	esBAF inh	ASAP1 inh	SMARCA2 activ
O=C(c1ccc(Cl)cc1)c1cnc(Nc2ccccc2Cl)s1	11.8	56.8*	-0.7	2.5
Nc1c(-c2ccccc2)cnc2c(-c3ccccc3)cnn12	0.0	-54.6	7.5	7.3
COc1ccc(C2=Nn3c(nnc3-c3cccnc3)SC2)cc1OC	-2.5	-7.9	-6.0	-0.3
Cn1cccc1/C=C(\C#N)C(N)=S	-0.3	7.8	-8.5	-3.4
COc1cccc(C(=O)O/N=C(\N)c2ccc(C)cc2)c1	4.2	43.0	12.3	2.3
C[C@H](CO)N1C[C@H](C)[C@H](CN(C)S(=O)(=O)c2ccccc2)Oc2ccc(NC(=O)CCN3CCOCC3)cc2C1=O	.	0.0	.	.
CS(=O)(=O)N1CCc2cc(C(=O)Nc3ccc(Cl)cc3)ccc21	7.9	62.7*	7.1	-0.5
Cc1cc(C(F)(F)F)n2nc(-c3cccs3)cc2n1	-8.6	64.4*	2.4	2.0
N#CC(=C1CCCC1)c1nc(-c2cc3ccccc3oc2=O)cs1	3.8	107.8*	-20.4	3.8
Cc1ccc(N2C(=O)[C@@H]3[C@H](C2=O)C2c4ccccc4C=CN2[C@@H]3C(=O)c2ccco2)cc1 (some centres not stated)	3.1	12.3	26.0*	0.9
CCN(CC)c1ccc2cc(C(C)=O)c(=O)oc2c1	0.0	.	5.5	3.8
C[C@@H]1CN([C@@H](C)CO)C(=O)c2cc(C#CC3CCCCC3)cnc2O[C@@H]1CN(C)S(C)(=O)=O	.	10.4	.	.
Cc1ccc(C2CCN(C(=O)Nc3ccccc3)C2)cc1 (configuration not stated)	2.9	53.2*	5.6	5.4
C[C@@H]1CN([C@@H](C)CO)C(=O)c2cc(C#CC3CC3)cnc2O[C@H]1CN(C)C(=O)CC1CC1	.	2.6	.	.
O=C(/C=C/c1cccc(F)c1)OCC(=O)c1ccc[nH]1	-1.6	-0.8	5.5	7.9*
COc1ccccc1CNC(=O)C[C@@H]1C[C@H]2c3cc(NS(C)(=O)=O)ccc3O[C@H]2[C@H](CO)O1	.	-2.9	.	.
Cc1noc(C)c1NC(=O)Nc1cccc2c1O[C@@H](CN(C)C(=O)Nc1ccc(C(F)(F)F)cc1)[C@H](C)CN([C@@H](C)CO)C2=O	.	0.8	.	.
Cc1ccc(-c2cnc(-c3ccncc3)o2)cc1	-2.1	45.3*	12.7	6.2
FC(F)(F)c1cc(-c2cccs2)nc2cc(-c3ccccc3)nn12	2.3	-0.5	-3.1	2.0
Cc1ccc(S(=O)(=O)/N=C(/NC(=S)Nc2ccccc2)c2ccccc2)cc1	-1.9	55.5*	6.3	1.8
CCCc1cc(=O)n2[nH]c(-c3cccc(Br)c3)cc2n1	-10.0	51.9*	3.1	1.1
O=C(CSc1cccs1)Nc1ccc2ccccc2c1	13.6	59.5*	5.0	6.1
C[C@H](CO)N1C[C@H](C)[C@H](CN(C)CC2CC2)Oc2ccc(NS(C)(=O)=O)cc2C1=O	.	1.8	.	.
COc1cccc(C(=O)/C=C/Nc2cc(C)ccc2O)c1	5.2	62.8*	7.8	5.1
O=C(Nc1nc2ccccc2[nH]1)c1cccc(Br)c1	5.1	51.2*	5.8	5.0
SMILES	ARFGAP1 inhibitor	esBAF inh	ASAP1 inh	SMARCA2 activ
C[C@@H]1CN([C@H](C)CO)C(=O)Cc2cc(NC(=O)CCCCCC(=O)Nc3ccccc3N)ccc2O[C@H]1CN(C)C(=O)Nc1ccc(C(F)(F)F)cc1	.	6.8	.	.
COc1ccc(OCc2cc(C(=O)NCC3CCOCC3)no2)c(Cl)c1	0.1	54.7*	5.4	5.8
COc1ccccc1N1CCN(C(=O)CSc2ccccc2)CC1	-4.3	48.9*	11.6	2.7
c1ccc(-c2ccc(-n3ccnc3)cc2)cc1	-8.8	56.4*	-7.0	-0.3
O=C(CSCc1c(F)cccc1Cl)Nc1cccnc1	1.4	.	-5.2	-1.0
COc1ccc(S(=O)(=O)Nc2ccc3c(c2)CC(=O)N([C@@H](C)CO)C[C@H](C)[C@H](CN(C)S(=O)(=O)c2cn(C)cn2)O3)cc1	.	-0.9	.	.
O=C(Cn1c(=O)oc2ccccc21)Nc1ccccc1N1CCOCC1	8.6	-10.0	12.2	3.8
Nc1ccc(O)c(-c2nc3ccccc3s2)c1	11.7	31.1	2.0	3.6
CCOC(=O)c1ccc(-c2nnc(-c3ccc(Cl)cc3Cl)o2)cc1	3.3	44.6*	0.7	-0.2
O=C(Cc1ccccc1)N1CC[C@@H]2[C@H]1c1cc(-c3ccccc3)ccc1N[C@@H]2CO	.	15.8	.	.
O=C1C(Nc2ccc(O)cc2)=C/C(=N/S(=O)(=O)c2cccs2)c2ccccc21	9.0	.	31.9*	-13.0
COc1ccc(/C=C/C(=O)NC(=S)N2CCN(c3ccccc3OC)CC2)cc1	2.5	77.0*	-16.8	-1.7
O=C(Nc1nc(-c2ccc(Cl)cc2)cs1)C1CCCO1 (configuration not stated)	-3.4	47.8*	2.2	-0.6
COc1cc(C=C(c2nc3ccccc3s2)c2nc3ccccc3s2)ccc1O	5.0	0.5	13.6	1.8
